In ChEMBL document CHEMBL2202977, “Optimization and structure-activity relationships of a series of potent inhibitors of methicillin-resistant Staphylococcus aureus (MRSA) pyruvate kinase as novel antimicrobial agents” (Bioorg Med Chem, 2012):
In brackets after ≈: the same amount, converted by molar mass.

What was measured:
Pyruvate kinase = molecular target: T1, Pyruvate kinase (Staphylococcus aureus (strain MRSA252), UniProt Q6GG09); assay: Inhibition of methicillin-resistant Staphylococcus aureus 252 pyruvate kinase by LDH assay; parameters: species or system Staphylococcus aureus subsp. aureus MRSA252
T1 sequence (Q6GG09 whole entry): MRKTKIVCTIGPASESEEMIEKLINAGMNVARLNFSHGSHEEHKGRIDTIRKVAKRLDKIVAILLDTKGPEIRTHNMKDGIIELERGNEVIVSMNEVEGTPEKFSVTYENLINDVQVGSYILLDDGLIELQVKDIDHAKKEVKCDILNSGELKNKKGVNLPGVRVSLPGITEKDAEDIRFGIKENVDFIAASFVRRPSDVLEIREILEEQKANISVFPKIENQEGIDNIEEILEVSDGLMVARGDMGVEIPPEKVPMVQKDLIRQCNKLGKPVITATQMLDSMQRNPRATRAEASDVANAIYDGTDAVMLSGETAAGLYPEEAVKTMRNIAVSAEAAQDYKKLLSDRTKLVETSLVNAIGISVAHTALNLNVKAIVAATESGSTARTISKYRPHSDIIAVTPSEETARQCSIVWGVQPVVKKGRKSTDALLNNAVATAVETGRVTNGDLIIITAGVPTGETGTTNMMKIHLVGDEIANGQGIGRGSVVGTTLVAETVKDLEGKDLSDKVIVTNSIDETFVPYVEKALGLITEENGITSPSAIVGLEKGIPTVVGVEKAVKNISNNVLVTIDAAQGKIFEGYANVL
Method in brief: (§1)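 MRSA pyruvate kinase activity was measured by a previously described procedure. IC50 was calculated from triplicate 15-point titrations, or averaged over n such determinations. Where no IC50 was obtained, the value is % inhibition at the highest concentration tested.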

Staphylococcus aureus [1] = assay: Antimicrobial activity against Staphylococcus aureus ATCC 29213 after 24 hrs broth microdilution method; type: functional
Method in brief: (§2)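 MIC taken as the minimum concentration giving >98% growth inhibition of the named S. aureus strain (RN4220, ATCC 25923 or ATCC 29213). Values are single determinations or averages of n determinations. Vancomycin was run as control.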

[2] = molecular target: T2, Pyruvate kinase (Staphylococcus aureus (strain MRSA252)) (UniProt Q6GG09); assay: Inhibition of methicillin-resistant Staphylococcus aureus 252 pyruvate kinase at 10 uM by LDH assay; details: Staphylococcus aureus subsp. aureus MRSA252; method in brief: as §1
T2 sequence (whole entry): T1 sequence (Q6GG09 whole entry)

Staphylococcus aureus [3] = assay: Antimicrobial activity against Staphylococcus aureus RN4220 after 24 hrs broth microdilution method; type: functional; method in brief: as §2
[4] = molecular target: Pyruvate kinase PKM (Homo sapiens) (UniProt P14618); assay: Inhibition of human pyruvate kinase M2 at 10 uM by LDH assay
Method in brief: (§3)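 Selected compounds were tested against mammalian PK isoforms M1, M2, R and L at the highest concentration, 10 µM. Results are given as percent inhibition.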

[5] = molecular target: Pyruvate kinase PKLR (Homo sapiens) (UniProt P30613); assay: Inhibition of human pyruvate kinase L at 10 uM by LDH assay; method in brief: as §3
[6] = molecular target: Pyruvate kinase PKLR (Homo sapiens) (UniProt P30613); assay: Inhibition of human pyruvate kinase R at 10 uM by LDH assay; method in brief: as §3
[7] = molecular target: Pyruvate kinase PKM (Homo sapiens) (UniProt P14618); assay: Inhibition of human pyruvate kinase M1 at 10 uM by LDH assay; method in brief: as §3

Sequence of Pyruvate kinase PKLR (Homo sapiens) (P30613 whole entry, looked up): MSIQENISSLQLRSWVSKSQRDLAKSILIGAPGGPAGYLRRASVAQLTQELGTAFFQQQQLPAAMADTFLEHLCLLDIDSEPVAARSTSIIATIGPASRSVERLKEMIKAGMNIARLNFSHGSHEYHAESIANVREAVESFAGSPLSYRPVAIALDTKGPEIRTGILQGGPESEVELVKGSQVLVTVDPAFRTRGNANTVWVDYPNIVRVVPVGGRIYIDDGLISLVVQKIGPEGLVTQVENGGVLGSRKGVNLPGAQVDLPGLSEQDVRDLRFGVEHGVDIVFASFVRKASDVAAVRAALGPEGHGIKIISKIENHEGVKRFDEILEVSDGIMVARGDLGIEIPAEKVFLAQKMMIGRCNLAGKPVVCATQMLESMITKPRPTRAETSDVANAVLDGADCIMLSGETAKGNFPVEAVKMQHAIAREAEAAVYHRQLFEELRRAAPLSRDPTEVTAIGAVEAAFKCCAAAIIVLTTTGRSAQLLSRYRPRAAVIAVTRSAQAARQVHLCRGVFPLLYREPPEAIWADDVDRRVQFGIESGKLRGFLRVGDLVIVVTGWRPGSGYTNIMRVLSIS
Sequence of Pyruvate kinase PKM (Homo sapiens) (P14618 2-531 limits assumed): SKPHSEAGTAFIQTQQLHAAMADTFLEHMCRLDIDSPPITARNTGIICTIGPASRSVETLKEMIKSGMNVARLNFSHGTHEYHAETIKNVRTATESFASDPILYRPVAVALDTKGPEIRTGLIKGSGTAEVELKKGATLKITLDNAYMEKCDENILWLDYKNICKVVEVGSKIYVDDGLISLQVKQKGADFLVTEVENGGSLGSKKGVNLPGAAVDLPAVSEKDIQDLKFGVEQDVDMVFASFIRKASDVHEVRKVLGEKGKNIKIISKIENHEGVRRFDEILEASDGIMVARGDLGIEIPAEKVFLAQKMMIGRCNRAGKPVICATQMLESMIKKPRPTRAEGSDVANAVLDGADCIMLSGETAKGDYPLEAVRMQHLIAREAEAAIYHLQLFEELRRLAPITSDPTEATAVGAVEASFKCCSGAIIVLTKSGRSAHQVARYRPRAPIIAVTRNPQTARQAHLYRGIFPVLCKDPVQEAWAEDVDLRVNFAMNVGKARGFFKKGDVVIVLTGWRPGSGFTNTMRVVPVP

| SMILES | IC50 (Pyruvate kinase) | MIC>98 (Staphylococcus aureus [1]) | inhibition [2] | MIC>98 (Staphylococcus aureus [3]) | inhibition [4] | inhibition [5] | inhibition [6] | inhibition [7] |
| --- | --- | --- | --- | --- | --- | --- | --- | --- |
| CCC(=NNC(=O)c1cc(Br)ccc1O)c1cc2cc(Br)ccc2n1C (mixture of isomers) | 0.168 µM | 2 mg/L |  |  |  |  |  |  |
| C/C(=N\OC(=O)c1cc(Br)ccc1O)c1cc2ccccc2n1C |  |  | 34% | >155 mg/L |  |  |  |  |
| C#CCOc1ccccc1C(=O)N/N=C(\C)c1cc2cc(Br)ccc2[nH]1 | 0.064 µM |  | 93.2% | >205 mg/L | 2.5% | 23.1% | 24% | 20.2% |
| C/C(=N\NC(=O)c1ccc(Br)cc1O)c1cc2ccccc2[nH]1 | 1.31 µM |  |  |  |  |  |  |  |
| CC(=NNC(=O)c1cc(Br)ccc1O)c1nc2ccccc2s1 | 0.224 µM |  |  | >78 mg/L |  |  |  |  |
| C/C(=N\NC(=O)c1cc(Br)ccc1O)c1cc2cc(C(F)(F)F)ccc2[nH]1 |  |  | 46% |  |  |  |  |  |
| CCC(=NNC(=O)c1cc(Br)ccc1O)c1cc2ccccc2n1C (mixture of isomers) | 0.461 µM |  | 99.1% | 5 mg/L | -1.5% | 2.7% | -1.9% | -4.3% |
| C/C(=N\NC(=O)c1cc(Br)ccc1O)c1cc2cc(I)ccc2[nH]1 | 0.043 µM |  |  | >64 mg/L |  |  |  |  |
| CC(=NNC(=O)c1cc(Br)ccc1O)c1cc2cc(F)c(F)cc2n1C (mixture of isomers) | 0.061 µM |  | 95.4% | 1.6 mg/L | -8.1% | -2.4% | 9% |  |
| C/C(=N\NC(=O)c1cc(Br)ccc1O)c1cc2cc(F)ccc2[nH]1 | 0.049 µM |  | 97% | >195 mg/L | 0.4% | -0.5% | -1.6% | -4.6% |
| C/C(=N\NC(=O)c1cc(Br)ccc1O)c1cc2ccccc2s1 | 0.286 µM |  | 96.4% | >195 mg/L | -1.1% | 7.3% | 12.5% | 10.2% |
| CC(=NNC(=O)c1cc(Br)ccc1O)c1cc2cc(Br)ccc2n1C (mixture of isomers) | 0.146 µM |  |  | 1.4 mg/L | 11.9% | 9.2% | 14.2% | 19.5% |
| COc1cc(O)c(C(=O)NN=C(C)c2cc3ccccc3n2C)cc1Br (mixture of isomers) | 0.841 µM |  |  | >167 mg/L |  |  |  |  |
| CC(=NNC(=O)c1cc(Br)ccc1O)c1nc2ccccc2n1C (mixture of isomers) | 0.227 µM |  |  | >194 mg/L | 0.5% | -1.3% | 7.1% | -3% |
| C/C(=N\NC(=O)c1ccccc1)c1cc2ccccc2[nH]1 |  |  | 28% | >139 mg/L |  |  |  |  |
| C/C(=N\NC(=O)c1ccccc1O)c1cc2ccccc2[nH]1 | 8.62 µM |  |  | 59 mg/L (≈ 201 µM) |  |  |  |  |
| C/C(=N\NC(=O)c1cc(-c2ccccc2)ccc1O)c1cc2ccccc2[nH]1 |  |  | 20% |  |  |  |  |  |
| COc1ccc(Br)cc1C(=O)O/N=C(\C)c1cc2ccccc2n1C |  |  | 33% | >161 mg/L |  |  |  |  |
| COc1ccc(Br)cc1S(=O)(=O)N/N=C(\C)c1cc2ccccc2[nH]1 |  |  | 12% |  |  |  |  |  |
| CC(=NNC(=O)c1cc(Br)ccc1O)c1cc2cc(F)ccc2n1C (mixture of isomers) | 0.165 µM |  | 96.1% | 3.3 mg/L |  | -2.3% | -2.9% | -4.5% |
| C/C(=N\NC(=O)c1cc(Br)ccc1O)c1cc2cc(F)c(F)cc2[nH]1 | 0.02 µM |  |  | >82 mg/L |  |  |  |  |
| C/C(=N\NC(=O)c1cc(I)ccc1O)c1cc2ccccc2[nH]1 | 0.151 µM |  | 97% | >84 mg/L | -1.3% | -1.6% | 0.9% | 0% |
| C/C(=N\NC(=O)c1cc(Br)cc(Br)c1O)c1cc2ccccc2[nH]1 | 0.074 µM |  |  | 64 mg/L (≈ 142 µM) |  |  |  |  |
